Assay outcomes from PubChem BioAssay.
mHtt clearance = compounds clearing mutant huntingtin protein. HeLa Exon1htt(103Q)mCFP, aggregate imaging; zero = plate's median compound well. inhibition, % at 1.5 µM. actives 0.42% (n = 47,000). AID 853;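 active means inhibition of aggregate fluorescence above about 70%, also judged a hit by eye on the cell image, limit read from the data, passing the limit was not always enough; inconclusive means no rule stated for this call; inactive means not judged a hit on image review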;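 further: cells exposed to compound for three days before fixation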
SF1 activator = SF-1 (human) activation. Q13285. CHO-K1 Gal4-SF-1 LBD luciferase reporter; % increase over DMSO SF-1-specific signal. activation, % at 10 µM. actives 1.9% (n = 65,000). AID 522;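 active means activation above the mean activation of all tested compounds plus 3 SD, cut at about 50% in these data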
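Material: Gal4–SF-1 LBD one-hybrid luciferase reporter in CHO-K1 cells | Amount: 4,000 cells per well | Compound dosing: 10 µM single point, 1% DMSO | Schedule: 20 h compound treatment, 37 °C | Measured by: SteadyLite luciferase luminescence | Evaluation: Percent activation versus DMSO | Control set: DMSO-treated SF-1-transfected cells as negative, DMSO-treated mock-transfected cells lacking SF-1 as background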
RORa activator = activators of human nuclear receptor RORA. P35398. CHO-K1 Gal4-RORA LBD luciferase reporter, luminescence; percent increase over mock-subtracted basal signal. activation, % at 10 µM. actives 1.5% (n = 65,000). AID 560;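 active means activation above the mean of all tested compounds plus 3 SD, cut at about 49% in these data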;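 further: 0% = DMSO-treated RORA cells and 100% = added signal equal to DMSO minus mock-transfected cells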
Target sequence (P35398 whole entry, looked up, the tested form may be a part): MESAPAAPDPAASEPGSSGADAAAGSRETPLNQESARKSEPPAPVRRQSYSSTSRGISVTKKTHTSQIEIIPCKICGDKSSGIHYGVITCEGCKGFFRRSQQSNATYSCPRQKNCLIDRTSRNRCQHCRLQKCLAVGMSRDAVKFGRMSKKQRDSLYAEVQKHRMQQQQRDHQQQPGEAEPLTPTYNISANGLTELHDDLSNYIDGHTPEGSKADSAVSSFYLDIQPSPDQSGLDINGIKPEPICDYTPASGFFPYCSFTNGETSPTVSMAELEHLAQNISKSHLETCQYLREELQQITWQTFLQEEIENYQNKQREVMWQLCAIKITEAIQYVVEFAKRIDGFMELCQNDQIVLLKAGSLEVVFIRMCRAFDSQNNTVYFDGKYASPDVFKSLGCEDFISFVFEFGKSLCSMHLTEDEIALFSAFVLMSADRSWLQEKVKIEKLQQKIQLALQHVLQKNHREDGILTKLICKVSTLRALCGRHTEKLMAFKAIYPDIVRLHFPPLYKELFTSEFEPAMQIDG
D1 allo mod = allosteric modulators of human D1 dopamine receptor. HEK293 D1, CRE-luciferase, dopamine EC30 potentiation; actives deviate in either direction. P21728. AID 641. B-score at 10 µM. actives 5.9% (n = 58,000);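 active means luminescence count or its row- and column-corrected plate score outside the 99.7% band of the plate's sample wells, on either side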
M1 antagonist = antagonists of rat M1 muscarinic receptor. CHO-M1 cells, Fluo-4 calcium, ACh EC80 antagonist mode; stronger effect = lower value. B-score at 10 µM. actives 3.4% (n = 64,000);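 active means calcium fluorescence response, raw or row-and-column corrected B-score, differing from the plate sample mean either way at a set confidence level, mostly lower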
M1 agonist = activates the M1 muscarinic receptor | actives 3% (n = 64,000) | CHO-M1 cells, Fluo-4 calcium fluorescence, agonist mode; stronger effect = higher value | B-score at 10 µM;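 active means fluorescence rise, raw or as B-score row- and column-corrected plate score, outside the 99.7% band of its plate's samples, either direction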
The depositor's hits bear a star; ? = inconclusive; / = not tested or not shown. Rows were chosen to be rich in hits. Some 11% of all compounds tested hit in one or more screens of this group.

SMILES | mHtt clearance | SF1 activator | RORa activator | D1 allo mod | M1 antagonist | M1 agonist
CCOC(=O)c1[nH]c(C(=O)O)c(CCN(CC)CC)c1C | 14 | / | / | / | / | /
COc1ccccc1N1CCN(C(=O)c2oc3ccccc3c2C)CC1 | / | -13 | -19 | -0.9 | -4.5* | 0.77
c1ccc(C2=Nn3c(nnc3-c3n[nH]c4c3CCC4)SC2)cc1 | -36 | -18 | -20 | -3.6* | 0.36 | -0.14
O=S1(=O)CC(O)C(Nc2ccccc2Cl)C1 (centres undefined) | / | 29 | 6 | 0.61 | -0.83 | 0.24
Cc1cccc(N2CCN(C(=O)Cc3cn(C)c4ccccc34)CC2)c1C | 9 | / | / | / | / | /
CCCn1nc(NC(=O)c2cccs2)c2cc3cc(OC)ccc3nc21 | / | 19 | 45 | 0.18 | -1.4 | 3.6*
N#Cc1cccc(-c2cn(S(=O)(=O)c3ccc(Cl)cc3)nc2N)c1 | / | 7 | -15 | -0.65 | 1.2 | -1.4
O=C(NCC1CCCO1)c1coc2nc3ccccc3nc12 (centres undefined) | 25 | 57* | 3 | 0.59 | 0.23 | -0.13
O=C(CSc1ccccn1)Nc1nc2ccc(Br)cc2s1 | 52 | / | / | / | / | /
COc1ccc(-c2nnn(CCc3nn[nH]n3)n2)cc1 | 20 | / | / | / | / | /
CN1CCN(CCCNC(=O)c2ccc3c(c2)N(Cc2ccccc2)CCS3)CC1 | 12 | -8 | -8 | -0.75 | -0.47 | 0.54
Cc1cccc(NC(=O)c2cnc3sccn3c2=O)n1 | / | 34 | 16 | -0.043 | 0.2 | -1.4
C/C(N)=C(/C#N)C(=O)CSc1nnc(-c2ccc(OC(F)F)cc2)o1 | 9 | 63* | 40 | 0.72 | 0.38 | -1.6
CC(C)(C)C(=O)Cn1c(=N)n(Cc2ccccc2)c2ccccc21 | / | 3 | -6 | -3.3* | -0.47 | -1.4
COc1ccc(N2CCCn3c2nc2c3c(=O)n(CCc3ccccc3)c(=O)n2C)cc1 | / | 4 | 12 | -2.8* | -0.16 | 0.078
Cc1nc(NC(=O)C2CC3CCCC(C2)C3=O)sc1C (centres undefined) | -48 | 54* | 62* | 0.035 | 0.32 | 0.21
O=C(OCC(=O)c1c[nH]c2ccccc12)C1=COCCO1 | 30 | 109* | 55* | -0.26 | 0.71 | -1.1
COC(=O)CP(=O)(c1ccccc1)c1ccccc1 | -41 | / | / | / | / | /
CCc1ccc(C2C3=C(CC(C)(C)CC3=O)Nc3c2c(=O)[nH]c2nc(C)nn32)cc1 (centres undefined) | / | 1 | -13 | 0.3 | -0.53 | -1.1
O=C1NCN(c2ccccc2)C12CCN(c1nnnn1-c1ccccc1)CC2 | -56 | 3 | 8 | / | -0.59 | 2.7
CC(=O)COc1ccc2c3c(c(=O)oc2c1C)CCCCC3 | -17 | 54* | 26 | 4.2 | -1.6 | -0.33
COc1ccc(C(=O)Nc2c(N)nc(SCC(=O)N3CCCCCC3)[nH]c2=O)cc1OC | / | -9 | -7 | 0.054 | 1.2 | 0.7
CCn1nnc(-c2ccccc2NC(=O)c2cnccn2)n1 | -68 | / | / | / | / | /
CC1CCN(c2ccc(NC(=O)c3cccnc3)cc2)CC1 | 36 | 59* | 48 | -0.094 | 0.024 | -0.12
CC(C)(C)n1nnnc1C(c1cccnc1)N(Cc1ccccc1)Cc1cccs1 (centres undefined) | -24 | / | / | / | / | /
SMILES | mHtt clearance | SF1 activator | RORa activator | D1 allo mod | M1 antagonist | M1 agonist
CN(C)c1ccc(NC(=S)c2ccccn2)cc1 | / | -86 | -84 | -6.2* | -0.32 | 0.86
CCCCc1noc2c1/C(=N\O)CC(c1ccccc1)C2 (centres undefined) | / | 32 | 72* | / | -0.28 | -0.088
CS(=O)(=O)N(Cc1ccc(C(=O)NCc2ccco2)cc1)c1ccccc1 | 2 | -10 | 0 | 0.31 | 1.9* | -0.0035
CCOC(=O)c1sc(NC(=O)c2ccc(Br)o2)cc1C | ? | 69* | 69* | -3.9* | -0.66 | 0.53
Cc1csc(NC(=O)CSc2nnc3ncccn23)n1 | / | -2 | 8 | -0.12 | 0.15 | -0.35
CC1CCCC(C)N1C(=O)CSc1nnnn1Cc1ccccc1 (centres undefined) | / | 8 | -3 | 6.1* | -0.57 | 0.48
CCCCc1ccc(-c2ccc(C)cc2O)nc1 | -63 | 15 | 16 | -5.3* | 1.2 | -1.2
COc1ccc(NC(=O)CN2CCN(C3c4ccccc4-c4ccccc43)CC2)cc1 | -37 | / | / | / | / | /
CCCCNC(=O)c1ccc(NC(=O)C2CCCO2)cc1 (centres undefined) | / | 11 | 10 | 0.1 | -0.22 | -0.86
C=CCSc1n[nH]c(-c2ccc(OCCC)cc2)n1 | -68 | 55* | 62* | -0.53 | -1.4 | 0.23
CCOC(=O)N1CCN(C(=O)Cn2cc3c(n2)CCCC3)CC1 | / | 6 | -6 | -0.54 | 0.11 | -3.2*
Cc1oc(-c2cccc(Cl)c2)nc1CN1CCC(C(=O)N2CCN(c3ccccn3)CC2)CC1 | / | 20 | 15 | -0.8 | -1.8 | 2.8
O=C(NC1=NCCS1)C1COc2ccccc2O1 (centres undefined) | / | -66 | -72 | -5.4* | -0.7 | -0.6
O=C(Cc1ccc(S(=O)(=O)N2CCOCC2)s1)Nc1ccc2c(c1)CCC2 | 54 | 23 | 5 | 0.098 | -0.77 | -0.95
O=C1CC(=O)N(Cc2ccco2)C(=S)N1 | -19 | / | / | / | / | /
Cc1cc(C(=O)Nc2nc3ccc(S(C)(=O)=O)cc3s2)c(C)o1 | / | 50* | 89* | -1.2 | -0.0015 | 0.62
Cc1cccc(NC(=O)c2cnc3ccccn3c2=O)c1 | / | -28 | -22 | -4.3* | -0.45 | 0.61
CN1OC(COC(=O)c2ccc(Cl)cc2Cl)CC1c1ccccc1 (centres undefined) | 9 | / | / | / | / | /
O=C1c2ccccc2NC(c2ccccn2)N1c1ccc(Cl)cc1 (centres undefined) | / | 64* | 51* | / | -0.52 | -0.047
Cc1ccnc(N2CCC(C(=O)Nc3cccc(C(F)(F)F)c3)CC2)n1 | / | -13 | -19 | / | 0.054 | 0.88
COc1ccc(C)cc1NC(=O)c1cnc2scc(C)n2c1=O | / | -13 | 4 | -0.6 | 0.43 | -0.68
O=C(CSc1ncnc2c1nnn2-c1ccc(F)cc1)N1CCN(c2ccccc2)CC1 | 28 | -1 | -7 | / | 0.71 | -0.69
O=C(c1c(F)c(F)c(F)c(F)c1F)N1CCN(c2cccc(C(F)(F)F)c2)CC1 | -35 | -4 | -9 | 1.8 | -1.4 | 0.0063
CCc1ccc(-c2ccc(C(=O)C(F)(F)F)[nH]2)cc1 | -6 | / | / | / | / | /
Cc1nonc1NC(=O)CSc1nc2cc(Cl)ccc2c2c1CCCC2 | / | 7 | 13 | -2.5* | -0.69 | 0.3
SMILES | mHtt clearance | SF1 activator | RORa activator | D1 allo mod | M1 antagonist | M1 agonist
O=c1cc(CN2CCN(c3ccccc3)CC2)c2c(ccc3ccccc32)o1 | / | 14 | 6 | 0.63 | -1.1 | -0.72
O=S(=O)(N1CCOCC1)n1c(Cc2ccccc2)nc2ccccc21 | 25 | 7 | -18 | 4.4* | 0.62 | 0.17
Cn1nnnc1SCc1ccc(C(=O)Nc2nccs2)cc1 | 31 | 57* | 44 | -0.8 | 0.94 | -0.45
O=C(On1c(-c2ccccc2)nc2ccccc2c1=O)c1ccco1 | 36 | / | / | -3.4* | / | /
[O-][n+]1onc2c3cc(-c4ccccc4)nnc3ccc21 | 25 | / | / | / | / | /
Cc1cc(C)cc(N2CCCn3c2nc2c3c(=O)n(CC(=O)OCc3ccccc3)c(=O)n2C)c1 | -37 | -1 | -13 | -1.1* | -0.34 | -0.2
